Paper PMC3204611 (Cancer prevention research (Philadelphia, Pa.), 2010)
“Also recorded” adds a separate entry of the source. Where two headings read alike, the source gives them in different places.

Legend:
[1] = tested on: N-methyl-N-nitrosourea (MNU)-induced mammary cancer; conditions: cited from earlier work; for average tumors per animal: controls 6.0
[2] = rats, 7 days, cited from earlier work
Human hepatocytes = conditions: treatment up to 50 μmol/L; cited from earlier work
colony formation = conditions: 0.1 μmol/L (29 ng/mL); cited from earlier work
RAR = conditions: relative to 9-cis-RA and other RA; cited from earlier work
[3] = tested on: human breast cancer cells; conditions: cited from earlier work
[4] = Toxicity / adverse events; format: in vivo, human
Method in brief: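 Healthy adults aged 18-65 years took one oral dose (5, 10 or 20 mg) in the morning on an empty stomach. Dose cohorts were escalated in sequence and subjects stayed 24 h as inpatients. Toxicity was assessed on day 8, with contact on day 30, and graded by NCI-CTCAE. Serum TG was taken at screening, 24 h and day 8. Dose versus TG change was tested by Jonckheere-Terpstra.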

[5] = doses significantly higher than needed for chemopreventive activity; cited from earlier work
[6] = Single-dose pharmacokinetics of 9cUAB30 in healthy volunteers; format: in vivo, human
[7] = Stability of 9cUAB30 in spiked human plasma and urine stored at -70 °C; format: in vitro ADME
Method in brief: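 Blank human plasma and urine were spiked from a 1 μg/mL stock standard to 10 and 40 ng/mL (plasma, urine) and 100 ng/mL (urine only), then held at -70 °C for 12 weeks. Samples were run in triplicate by LC-MS/MS after liquid-liquid extraction with 9-cis-RA as internal standard. LLOQ was 1.56 ng/mL.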

[8] = tested on: KLF4-mediated tumor initiation; conditions: cited from earlier work
[9] = single dose 5, 10 or 20 mg, 14 subjects
[10] = single dose 5, 10 or 20 mg, all subjects n = 14

## CC/C(=C(\c1ccccc1)c1ccc(OCCN(C)C)cc1)c1ccccc1 [tamoxifen, reference compound]
[1]; tamoxifen 0.4 mg/kg of diet
  average tumors per animal: 4.6 tumors per animal

## CC1=C(/C=C/C(C)=C\C=C\C(C)=C\C(=O)O)C(C)(C)CCC1 [9-cis-RA, 9-cis-retinoic acid, reference compound]
[2]; 60 mg/kg of diet
  increase of serum TGs compared to untreated controls: 5 fold

## CC(=C/C=C/C(C)=C/C(=O)O)/C=C1\CCCc2ccccc21 [9cUAB30, (2E,4E,6Z,8E)-8-(3′,4′-Dihydro-1′(2′H)-naphthalen-1′-ylidene)-3,7-dimethyl-2,4,6-octatrienoic Acid]
Human hepatocytes
  cytotoxicity: no signs of cytotoxicity
Colony formation
  colony formation, % of untreated cells: 62%
RAR
  RAR-binding activity: little or no RAR-binding activity
[3]
  cell proliferation: significant inhibition of cell proliferation
[2]; 200 or 800 mg/kg of diet
  effect on serum TG levels: did not affect serum TG levels
[4]; 10-mg dose level, 6 subjects
  patients with grade 2 toxicity: 1
[4]; day 8, all subjects, screening 116 ± 34.8
  Mean TG levels: 114 ± 44.5
[4]; differences between the treatment groups 5, 10, 20 mg
  change in TG levels from baseline: not statistically significant; also recorded: did not significantly increase change in serum TGs
[4]; dose level 5 mg
  subjects with ≥ grade 2 toxicity: No subjects
[4]; dose level 20 mg
  subjects with ≥ grade 2 toxicity: No subjects
[4]; [9]
  grade 3 or 4 toxicities: no grade 3 or 4 toxicities reported
  patients experiencing grade 2 toxicity: 1
  tolerability: well tolerated
[4]; [10]
  Diarrhea, Grade II, patients (%): 0
  Dizziness, Grade I, patients (%): 0
  Elevated chloride, Grade II, patients (%): 0
  Elevation in cholesterol, Grade II, patients (%): 0
  Elevation in triglycerides, Grade II, patients (%): 0
  Fatigue, Grade I, patients (%): 0
  Headache, Grade II, patients (%): 0
  Nasal congestion, Grade II, patients (%): 0
  Nausea and vomiting, Grade I, patients (%): 0
  Reduced hemoglobin, Grade II, patients (%): 0
[5]
  toxicity in animal models: toxicity was not reported
[6]; assuming 1 compartment, first-order elimination, extrapolated from 20-mg dose
  dose required to achieve maximal concentrations of 0.294 μg/mL: 60 mg
[6]; human, urine and plasma, po
  CL renal: 0.3 to 1.72 mL/min
[6]; single oral dose, fasted healthy volunteers
  oral availability: orally available
[1]; 200 mg/kg/d diet
  decrease of MNU-induced mammary cancer incidence compared to controls: 63%
[1]; 9cUAB30 150 mg/kg of diet
  average tumors per animal: 4.3 tumors per animal
[7]; human plasma, −70 °C, 10 and 40 ng/mL
  stability in plasma: stable for 12 weeks
[7]; human urine, −70 °C, 10, 40 and 100 ng/mL
  stability in urine: stable for 12 weeks
[8]
  concentration required to prevent KLF4-mediated tumor initiation: 1 µmol/L
[8]; printed conversion of 1 μmol/L
  concentration required to prevent KLF4-mediated tumor initiation: 294 ng/mL
